Results published in ChEMBL document CHEMBL2062438, “Probing the structural requirements for vitamin D3 inhibition of the hedgehog signaling pathway” (Bioorg Med Chem Lett, 2012).

Experiments:
[1] = molecular target: T1, Vitamin D3 receptor (Homo sapiens, UniProt P11473); assay: Binding affinity to full length human VDR expressed in mouse C3H10T1/2 cells assessed as upregulation of CYP24A1 mRNA expression at 5 uM after 24 hrs by RT-PCR analysis relative to control; assay type: ADME, cell-based; details: c3h 10t1/2, 24 h
T1 sequence (P11473 whole entry): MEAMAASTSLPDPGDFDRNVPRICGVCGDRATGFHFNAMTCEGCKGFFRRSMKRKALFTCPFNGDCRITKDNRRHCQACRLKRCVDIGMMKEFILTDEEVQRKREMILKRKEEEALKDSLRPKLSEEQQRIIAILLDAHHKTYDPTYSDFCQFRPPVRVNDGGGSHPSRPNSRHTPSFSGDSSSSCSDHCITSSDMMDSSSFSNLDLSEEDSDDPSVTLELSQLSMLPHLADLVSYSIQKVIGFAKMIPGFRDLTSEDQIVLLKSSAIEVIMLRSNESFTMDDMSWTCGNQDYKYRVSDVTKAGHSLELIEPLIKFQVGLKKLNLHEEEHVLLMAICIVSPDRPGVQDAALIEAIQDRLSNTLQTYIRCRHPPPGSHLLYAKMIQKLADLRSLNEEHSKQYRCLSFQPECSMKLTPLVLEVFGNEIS
Method in brief: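 Mouse C3H10T1/2 cells treated with analogue at 5 µM for 24 h. Cyp24A1 mRNA was measured and expressed relative to DMSO control, which was set to 1.0.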

[2] = test system: HT-29; assay: Down-regulation of Gli1 mRNA expression in human HT-29 cells at 10 uM after 24 hrs by RT-PCR analysis relative to DMSO-treated control; assay type: functional
[3] = Growth inhibition of human U87MG cells after 72 hrs by MTS assay; assay type: functional, U-87MG ATCC; details: U-87 MG
Method in brief: (§1)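 Cells seeded at 3000/well, incubated overnight at 37 °C in 5% CO2, then treated in triplicate at varying concentrations in 1% DMSO final for 72 h. Viable cells read by MTS. GI50 given as mean ± SEM of at least two separate experiments.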

[4] = test system: HT-29; assay: Upregulation of CYP24A1 mRNA expression in human HT-29 cells at 10 uM after 24 hrs by RT-PCR analysis relative to DMSO-treated control; assay type: functional
[5] = Upregulation of CYP24A1 mRNA expression in human U87MG cells at 10 uM after 24 hrs by RT-PCR analysis relative to DMSO-treated control; assay type: functional, cell-based; details: U-87MG ATCC
[6] = Down-regulation of Gli1 mRNA expression in human U87MG cells at 10 uM after 24 hrs by RT-PCR analysis relative to DMSO-treated control; assay type: functional, cell-based; details: U-87MG ATCC
[7] = molecular target: Protein smoothened (Homo sapiens) (UniProt Q99835); assay: Inhibition of SMO expressed in mouse C3H10T1/2 cells assessed as down-regulation of Gli1 mRNA expression at 5 uM after 24 hrs by RT-PCR analysis relative to oxysterol; assay type: cell-based; parameters: scale not given: the % may be the effect or the level left; details: C3H 10T1/2
Chain of Protein smoothened (Homo sapiens) (Q99835 whole entry): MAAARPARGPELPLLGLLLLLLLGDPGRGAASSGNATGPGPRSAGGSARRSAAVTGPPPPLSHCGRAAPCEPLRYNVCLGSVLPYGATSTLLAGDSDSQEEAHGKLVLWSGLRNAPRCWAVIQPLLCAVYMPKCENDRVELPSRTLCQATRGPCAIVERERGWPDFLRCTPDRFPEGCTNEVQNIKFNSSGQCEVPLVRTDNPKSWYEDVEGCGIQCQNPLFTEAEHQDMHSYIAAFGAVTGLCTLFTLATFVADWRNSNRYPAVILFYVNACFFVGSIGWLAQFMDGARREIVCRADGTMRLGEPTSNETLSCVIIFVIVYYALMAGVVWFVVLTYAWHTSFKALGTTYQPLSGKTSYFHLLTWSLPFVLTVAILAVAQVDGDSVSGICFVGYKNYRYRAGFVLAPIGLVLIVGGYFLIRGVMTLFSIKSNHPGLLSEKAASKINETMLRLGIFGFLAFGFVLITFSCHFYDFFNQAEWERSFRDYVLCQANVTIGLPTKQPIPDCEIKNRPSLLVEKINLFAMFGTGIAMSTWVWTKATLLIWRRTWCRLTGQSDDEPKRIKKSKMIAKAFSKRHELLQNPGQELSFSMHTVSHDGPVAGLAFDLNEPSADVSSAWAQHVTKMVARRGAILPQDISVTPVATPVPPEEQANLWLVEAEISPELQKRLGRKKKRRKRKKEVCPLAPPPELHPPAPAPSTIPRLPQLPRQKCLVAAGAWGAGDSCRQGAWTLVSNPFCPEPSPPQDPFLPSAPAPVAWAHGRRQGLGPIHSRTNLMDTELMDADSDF
Method in brief: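 Hh-dependent C3H10T1/2 cells, with the pathway activated by oxysterol, co-treated with analogue at 5 µM for 24 h. Endogenous Gli1 mRNA is reported as % of the oxysterol control, set at 100%.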

[8] = test system: HT-29; assay: Growth inhibition of human HT-29 cells overexpressing VDR gene after 72 hrs by MTS assay; assay type: functional; details: HT-29, 72 h; method in brief: as §1
[9] = molecular target: T1, Vitamin D3 receptor; assay: Binding affinity to full length human VDR by fluorescence polarization-based competitive assay; assay type: ADME
Method in brief: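 Competitive fluorescence polarization binding using full-length human VDR and a tight-binding fluorescent VDR ligand; analogues tested at 50 and 100 µM.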

[10] = test system: U-87 MG; assay: Ratio of CYP24A1 mRNA upregulation in human […] cells to upregulation of CYP24A1 mRNA in human U87MG cells; assay type: functional, U-87MG ATCC

Structure (SMILES)	Activity [1]	fold change (FC) [2]	GI50 [3] [µM]	fold change (FC) [4]	fold change (FC) [5]	fold change (FC) [6]	Activity [7] [%]	GI50 [8] [µM]	Activity [9] [µM]	Ratio [10]
CC(C)CCC[C@@H](C)[C@H]1CC[C@H]2C(=O)CCC[C@]12C	3	1.1	12.1	1	0.5	0.9	66.1	> 100	> 100	
C=C1CC[C@H](O)C/C1=C/CO	2	0.9	> 100	0.7	0.6	0.9	80.9	> 100	> 100	
C=C1CC[C@H](O)C/C1=C/C=C1\CCC[C@]2(C)[C@@H]([C@H](C)CCCC(C)C)CC[C@@H]12 [CHOLECALCIFEROL]	8340	1.3	23.2	14697	12.2	0.7		68.5	> 100	10000
C=C1CC[C@H](O)C/C1=C/C(O)C1(O)CCC[C@]2(C)[C@@H]([C@H](C)CCCC(C)C)CC[C@@H]12 (some centres not stated)	6.7	0.9	25.9	1.2	0.5	1.1	144	> 100	> 100	
C=C1CC[C@H](O)C/C1=C/C=C1\CCC[C@]2(C)[C@@H]([C@H](C)CO)CC[C@@H]12	1350	2.7	> 100	69.1	4.8	1	80	> 100	> 100	
CC(C)CCC[C@@H](C)[C@H]1CC[C@H]2C(CCC3C[C@@H](O)CCC3C)CCC[C@]12C (some centres not stated)	1.5	1.4	> 100	1.4	0.8	0.8	82.1	> 100	> 100	
CC(C)[C@@H](C)/C=C/[C@@H](C)[C@H]1CC[C@H]2[C@@H](O)CCC[C@]12C	2.3	0.9	19	0.7	0.3	0.8	32.1	49.7	> 100	
C=C1CCC=C/C1=C/C=C1\CCC[C@]2(C)[C@@H]([C@H](C)CCCC(C)C)CC[C@@H]12	3	1.8	48.5	1.9	0.9	1	79.4	> 100	> 100	
CC(C)CCC[C@@H](C)[C@H]1CC[C@H]2[C@@H](O)CCC[C@]12C	3.6	1.1	5.7	1.1	0.4	0.7	46.4	66.5	> 100	
C=C1CC[C@H](O)C/C1=C/C=C1\CCC[C@]2(C)[C@@H]([C@H](C)/C=C/[C@H](C)C(C)C)CC[C@@H]12 [ERGOCALCIFEROL]	2410	1.1	33.7	10902	49.6	0.9	28.1	> 100	> 100	25
CC(C)CCC[C@@H](C)[C@H]1CCC2=CCCC[C@@]21C	2.3	1.1	> 100	1.1	0.5	1	111	> 100	> 100	
C[C@H](CO)[C@H]1CC[C@H]2[C@@H](O)CCC[C@]12C	4.1	1.2	> 100	1	0.7	1	87.6	> 100	> 100	
C=C1CC[C@H](O)C/C1=C\C=C1/CCC[C@]2(C)[C@@H]([C@H](C)CO)CC[C@@H]12	12.5	1.3	88.8	3.3	0.8	0.8	66.7	> 100	> 100	
C=C1CC[C@H](O)C/C1=C\C=C1/CCC[C@]2(C)[C@@H]([C@H](C)CCCC(C)C)CC[C@@H]12	43.5	1.2	46	27.5	33.8	1.1	69.7	> 100	> 100	
